pIC50: −log10 of the molar value. The source made the active and inactive calls. The calls are words filed in the database; no cut-off is given here.

Series [1] relates to MCF7. Kind of series: Antiproliferative activity against human MCF7 cells assessed as reduction in cell viability after 72 hrs by MTT assay. The class given is functional, cell-based. The conditions noted are these: for pIC50: MCF7, 72 h. In short, it runs like this: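 MCF-7 cells (DMEM, 10% FBS, 37 °C, 5% CO2) seeded 5 × 10³/well, left overnight, then exposed to compounds (0−50 μM) for 72 h. MTT added to 0.5 mg/mL final; formazan solubilised overnight with 10% SDS in 0.01 N HCl, absorbance at 570 nm. IC50 taken relative to vehicle (0.1% DMSO) as 100% survival. Triplicate determinations, three independent experiments; paclitaxel as positive control.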

For series [2], the system named is MCF7. Briefly: Induction of ROS generation in human MCF7 cells at 5 to 10 uM up to 3 hrs by DCFH-DA dye based flow cytometric analysis. The class given is functional, cell-based. The conditions noted are these: dose 5-10 µM, time hrs <=3.
The test system of series [3] is MCF7. Briefly: Induction of lysosomal membrane permeabilization in human MCF7 cells at 5 to 10 uM […] by AO staining based flow cytometry. The settings on record: dose 5-10 µM. The class given is functional, cell-based.
For series [4], the system named is MCF7. Kind of series: Induction of lysosomal membrane permeabilization in human MCF7 cells after 6 hrs by AO staining based flow cytometry. The class given is functional, cell-based. The conditions noted are these: dose 5-10 µM. In a few lines: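 MCF-7 cells treated at 5 or 10 μM (0−10 μM) for various periods, washed with PBS, then stained with acridine orange (10 μM, 15 min, 37 °C) and analysed by flow cytometry. LMP measured from green-channel MFI at 6 h as fold of vehicle; five repeats in triplicate.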

The next series relates to U2OS. Kind of series: Antiproliferative activity against human U2OS cells assessed as reduction in cell viability after 72 hrs by MTT assay. The format is functional, cell-based. In a few lines: (§1)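 U2-OS (ATCC) or INT-407 cells, cultured in DMEM with 10% FBS at 37 °C, 5% CO2, assayed by MTT reduction under the conditions used for MCF-7: 72 h exposure, absorbance at 570 nm, viability relative to 0.1% DMSO vehicle control; INT-407 tested up to 50 μM.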

The subject of series [5] is MCF7. Kind of series: Induction of apoptosis in human MCF7 cells assessed as increase in sub-G1 cell population at 10 uM after 48 hrs by propidium iodide/RNase A staining based flow cytometric analysis (reference value: 5.4 +/- 2.1 %). The format is functional.
Series [6] in a line: Antiproliferative activity against human INT-407 cells assessed as reduction in cell viability up to 50 uM after 72 hrs by MTT assay. The format is cell-based. The settings on record: intestine 407, 72 h. In short, it runs like this: as §1
Series [7] relates to MCF7. Briefly: Inhibition of colony formation in human MCF7 cells incubated for 10 days by crystal violet staining based assay. The class given is functional, cell-based. The settings on record: dose 1-5 µM, time 10.0 day. In a few lines: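 Clonogenic survival: MCF-7 cells, 1 × 10³ per well, seeded overnight, then grown with 1, 2.5 or 5 μM in complete medium for 10 days. Colonies fixed with MeOH, stained with 0.5% crystal violet in 1:1 MeOH–water, counted. Surviving fraction corrected for plating efficiency, relative to vehicle; triplicates, three repeats.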

Series [8] concerns MCF7. Briefly: Induction of mitochondrial membrane potential loss in human MCF7 cells incubated for 6 hrs by JC1 staining based flow cytometry. The format is functional, cell-based. The settings on record: dose 5-10 µM. In a few lines:
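JC-1 assay: MCF-7 cells (1 × 10⁵/well) treated at 5 or 10 μM (legend gives 6 h, methods 8 h), stained with JC-1 (5 μg/mL) for 30 min, trypsinised, and analysed by flow cytometry. MMP loss scored from the drop in red fluorescence MFI as fold of vehicle; CCCP 10 μM as positive control. Five repeats in triplicate.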

The test system of series [9] is MCF7. Briefly: Induction of cell cycle arrest in human MCF7 cells assessed as accumulation at G2 phase at 5 to 10 uM incubated for 24 hrs by propidium iodide/RNase A staining based flow cytometry. The conditions noted are these: dose 5-10 µM. The class given is functional. In short, it runs like this: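 For the cell cycle, MCF-7 cells were exposed to vehicle, 5 or 10 μM for 24 h, stained with PI/RNase in 0.1% sodium citrate containing Triton X-100, and phase distribution was quantified by flow cytometry. Three experiments, each in triplicate.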

Series [10] concerns MCF7. Kind of series: Induction of ROS generation in human MCF7 cells at 5 to 10 uM incubated for 6 hrs by DCFH-DA dye based flow cytometric analysis. The format is functional, cell-based. The settings on record: dose 5-10 µM. In short, it runs like this: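 MCF-7 cells (1 × 10⁵/well) loaded with DCFH-DA (10 μM, 30 min), washed, then exposed to 5 or 10 μM for various periods (6 h quantified); H2O2 100 μM as positive control. DCF green fluorescence (ex 480/em 530 nm) read by flow cytometry, expressed as fold of vehicle. Three repeats in triplicate.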

Series [11] concerns MCF7. Briefly: Induction of apoptosis in human MCF7 cells assessed as increase in sub-G1 cell population at 5 uM after 48 hrs by propidium iodide/RNase A staining based flow cytometric analysis (reference value: 5.4 +/- 2.1 %). The format is functional.

Regarding `COc1cc(CC[C@H](O)CC(=O)CCc2ccccc2)ccc1O`, in the series on MCF7 [1], the Activity result was “Dose-Dependent Effect” and the negative-log IC50 (pIC50) was < 4.30.
As for `COc1cc(CC/C=C/C(=O)CCc2ccccc2)ccc1O`, the outcome in the series with MCF7 [2] and with MCF7 [3] was inactive. Also, the Activity result is “Dose-Dependent Effect” in the series on MCF7 [4]; 27.5% in the series on MCF7 [5]; “Non-Toxic” in series [6]; “Dose-Dependent Effect” in the series on MCF7 [8]; “Dose-Dependent Effect” with MCF7 [1]; 16.3% in the series on MCF7 [11]. Also, the pIC50 in the series with U2OS was 4.97; with MCF7 [1], 5.41. Moreover, the inhibition result in the series with MCF7 [7] is “Dose-Dependent Effect”. Further, the outcome in the series on MCF7 [9] and in the series on MCF7 [10] was Active.
For `COc1cc(CC[C@@H](O)CC(=O)CCc2ccccc2)ccc1O`, in the series on MCF7 [1], the Activity result is “Dose-Dependent Effect” and the negative logarithm of the IC50 (pIC50) is < 4.30.

These data come from ChEMBL document CHEMBL4819033, “Synthesis of Bioactive Diarylheptanoids from Alpinia officinarum and Their Mechanism of Action for Anticancer Properties in Breast Cancer Cells” (J Nat Prod, 2021).
